From ChEMBL document CHEMBL4354873, “Rationally Designed Small-Molecule Inhibitors Targeting an Unconventional Pocket on the TLR8 Protein-Protein Interface” (J Med Chem, 2020)
Active and inactive are the calls of the source. The calls are words filed in the database; no cut-off is given here.

Assays:
[1] = molecular target: Toll-like receptor 5 (Homo sapiens) (UniProt O60602); test: Inhibition of human TLR5 expressed in HEK-Blue cells assessed as inhibition of flagellin-induced NF-kappaB activation at 20 uM measured after 24 hrs by quanti-blue based SEAP reporter gene assay; format: cell-based
Sequence of Toll-like receptor 5 (Homo sapiens) (O60602 whole entry): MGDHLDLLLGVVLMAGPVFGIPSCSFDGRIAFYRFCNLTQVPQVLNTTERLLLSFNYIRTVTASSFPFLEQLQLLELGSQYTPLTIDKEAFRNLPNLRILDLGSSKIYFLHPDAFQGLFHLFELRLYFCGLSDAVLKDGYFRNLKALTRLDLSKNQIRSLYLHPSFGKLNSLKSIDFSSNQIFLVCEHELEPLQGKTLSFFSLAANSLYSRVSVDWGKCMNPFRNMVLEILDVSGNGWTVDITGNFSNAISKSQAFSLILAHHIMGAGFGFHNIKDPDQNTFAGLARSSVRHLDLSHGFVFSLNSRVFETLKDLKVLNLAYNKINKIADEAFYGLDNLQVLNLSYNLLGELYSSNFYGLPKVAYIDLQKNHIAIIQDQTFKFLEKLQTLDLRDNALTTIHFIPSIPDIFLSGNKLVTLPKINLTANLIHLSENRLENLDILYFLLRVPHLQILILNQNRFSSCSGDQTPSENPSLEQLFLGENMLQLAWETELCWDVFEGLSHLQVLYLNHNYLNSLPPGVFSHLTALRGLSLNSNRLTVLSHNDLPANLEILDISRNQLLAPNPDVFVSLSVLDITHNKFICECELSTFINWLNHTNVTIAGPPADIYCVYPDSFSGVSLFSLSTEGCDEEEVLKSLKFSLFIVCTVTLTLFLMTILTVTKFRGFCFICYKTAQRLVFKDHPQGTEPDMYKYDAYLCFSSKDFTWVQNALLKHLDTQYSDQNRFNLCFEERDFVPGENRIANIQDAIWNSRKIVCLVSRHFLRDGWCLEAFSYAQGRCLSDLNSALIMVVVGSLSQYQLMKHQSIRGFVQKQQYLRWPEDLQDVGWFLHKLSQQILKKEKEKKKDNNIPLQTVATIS
Outline: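 HEK-Blue SEAP format: 4 × 10⁴ cells/well in DMEM with ligand plus compound, 24 h at 37 °C. Supernatant mixed with QUANTI-Blue up to 1 h, then A620 read. Ligands: Pam3CSK4 100 ng/mL (TLR1/2), Pam2CSK4 100 ng/mL (TLR2/6), poly(I:C) 5 µg/mL (TLR3), LPS 20 ng/mL (TLR4), flagellin 50 ng/mL (TLR5), R848 1 µg/mL (TLR7), R848 2 µg/mL (TLR8), ODN2006 0.5 µM (TLR9). Mean ± s.d.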

[2] = molecular target: T1, Toll-like receptor 8 (Homo sapiens) (UniProt Q9NR97); test: Inhibition of TLR8 in human monocytes assessed as reduction in R848-induced phosphorylated IRAK4 expression measured after 2 hrs by Western blot analysis; format: cell-based
T1 sequence (whole entry): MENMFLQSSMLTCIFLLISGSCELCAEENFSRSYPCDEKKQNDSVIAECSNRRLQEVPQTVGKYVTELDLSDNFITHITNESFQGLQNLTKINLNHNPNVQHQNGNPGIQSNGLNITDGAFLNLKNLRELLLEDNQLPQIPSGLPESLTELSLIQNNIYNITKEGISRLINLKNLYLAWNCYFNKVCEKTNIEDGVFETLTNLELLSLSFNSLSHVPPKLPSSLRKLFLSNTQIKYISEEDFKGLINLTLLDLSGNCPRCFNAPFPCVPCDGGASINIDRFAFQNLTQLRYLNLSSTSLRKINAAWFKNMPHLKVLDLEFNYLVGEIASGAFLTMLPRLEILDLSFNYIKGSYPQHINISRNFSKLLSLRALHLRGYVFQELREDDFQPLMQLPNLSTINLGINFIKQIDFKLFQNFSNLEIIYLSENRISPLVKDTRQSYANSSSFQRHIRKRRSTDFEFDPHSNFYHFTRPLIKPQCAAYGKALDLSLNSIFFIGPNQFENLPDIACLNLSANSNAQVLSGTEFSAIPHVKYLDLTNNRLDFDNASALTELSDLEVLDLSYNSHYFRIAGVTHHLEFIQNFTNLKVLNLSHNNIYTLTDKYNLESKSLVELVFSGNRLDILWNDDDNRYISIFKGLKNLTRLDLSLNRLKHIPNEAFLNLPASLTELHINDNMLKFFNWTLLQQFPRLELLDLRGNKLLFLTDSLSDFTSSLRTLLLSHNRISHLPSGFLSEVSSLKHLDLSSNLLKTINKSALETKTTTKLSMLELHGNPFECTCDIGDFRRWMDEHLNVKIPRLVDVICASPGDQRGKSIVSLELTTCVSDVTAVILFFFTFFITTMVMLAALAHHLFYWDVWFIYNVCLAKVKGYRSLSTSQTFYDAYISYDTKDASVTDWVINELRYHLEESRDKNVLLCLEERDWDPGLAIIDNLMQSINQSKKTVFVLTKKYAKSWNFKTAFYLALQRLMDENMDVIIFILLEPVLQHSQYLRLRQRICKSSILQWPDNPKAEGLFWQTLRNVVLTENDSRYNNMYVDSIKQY
Outline: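 Monocyte cell lines, 2 × 10⁶/well, differentiated with PMA 100 ng/mL for 24 h. After washes, cells in unsupplemented RPMI received R848 1 µg/mL with varying compound concentrations for 2 h. Nuclear/cytoplasmic fractions extracted and resolved on 10% SDS-PAGE. Blots probed for p65, TRAF3 and p-IRAK4 (1:1000); lamin A/C (nuclear) and β-actin (cytoplasmic) as loading controls.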

[3] = molecular target: T1, Toll-like receptor 8 (Homo sapiens); test: Inhibition of TLR8 in human monocytes assessed as reduction in R848-induced TNFalpha production measured after 24 hrs by ELISA; format: cell-based
Outline: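 Human monocyte cell lines in RPMI 1640 with 10% FBS and 0.05 mM 2-mercaptoethanol, 1 × 10⁶/well, 24 h. After PBS washes, fresh RPMI added with R848 1 µg/mL and varying compound concentrations for 24 h. Supernatant TNF-α, IL-6 and IL-1β measured by ELISA.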

[4] = molecular target: T1, Toll-like receptor 8 (Homo sapiens); test: Inhibition of TLR8 in human PBMC assessed as reduction in R848-induced TNFalpha production measured after 24 hrs by ELISA
Outline: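 PBMCs from healthy donors isolated by density gradient centrifugation and cultured at once at 3 × 10⁶ cells/mL in RPMI 1640. Cells received R848 and varying compound concentrations for 24 h. Supernatants spun 10 min at 4 °C, frozen at −80 °C, and TNF-α measured by ELISA.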

[5] = molecular target: T1, Toll-like receptor 8 (Homo sapiens); test: Inhibition of TLR8 in rheumatoid arthritis patient-derived PBMC assessed as reduction in spontaneous TNFalpha production measured after 24 hrs by ELISA

- inhibition [1]: inactive
- inhibition [2]: Dose-dependent effect
- inhibition [3]: Dose-dependent effect
- inhibition [4]: Dose-dependent effect
- inhibition [5]: Dose-dependent effect
Compound: CSc1nnc(CCCO)n1-c1cc(C)c(C)c(C)c1
